Measurements taken from ChEMBL document CHEMBL1124400, “Synthesis and evaluation of antileukemic activity of 5-thienyl- or 5-(2-furyl)-2,3-dihydro-6,7-bis(hydroxymethyl)-1H-pyrrolizine bis(alkylcarbamates) and derivatives” (J Med Chem, 1989).
Where “and” joins values, the source holds several entries; their conditions need not be identical. Equal values may be shown once.

Assays:
Mus musculus [1] = experiment: Median survival time of treated group / untreated group, when 20 mg/kg compound is administered intraperitoneally in L1210 leukemic mice; format: functional; details: route intraperitoneal
Procedure, shortened: (§1)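 Male 3-month-old B6D2F1 mice, 10⁵ L1210 cells ip on day 0. Compound was given ip on days 1, 5 and 9 in aqueous 20% Tween 80 (0.1–0.2 mL per 20 g), 8 mice per group. Twelve vehicle controls. Daily mortality with autopsy to assign leukemic versus toxic death. I = treated MST × 100/control MST. Wilcoxon test, p < 0.05; active if I > 125 and p < 0.05.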

Mus musculus [2] = experiment: MST of mitomycin 2 mg/kg treated group x 100/MST of untreated control group at a dose of 20 mg/kg in L1210 leukemic mice; format: functional
Procedure, shortened: (§2)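 Reference group of 8 B6D2F1 mice bearing ip-grafted 10⁵ L1210 cells (day 0), given mitomycin 2 mg/kg in distilled water ip on days 1, 5 and 9. Controls were 12 mice given vehicle only. Mortality was followed daily with autopsy. Ref I = mitomycin-group MST × 100/control MST, run alongside each test experiment.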

[3] = Ratio, I x 100/ref I at a dose of 20 mg/kg in L1210 leukemic mice; format: functional
Procedure, shortened: (§3)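 Male B6D2F1 mice, 3 months old, received 10^5 L1210 cells ip on day 0. Dosing was ip on days 1, 5 and 9 in 20% aqueous Tween 80, 0.1–0.2 mL per 20 g, with 8 mice per group. There were 12 vehicle controls and 8 mice given mitomycin 2 mg/kg ip in water. Daily mortality was recorded, with autopsies. Ratio = treated-group MST ×100/reference-group MST; Wilcoxon, p<0.05.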

Mus musculus [4] = experiment: Median survival time of treated group / untreated group, when 50 mg/kg compound is administered intraperitoneally in L1210 leukemic mice; format: functional; details: route intraperitoneal; procedure, shortened: as §1
Mus musculus [5] = experiment: MST of mitomycin 2 mg/kg treated group x 100/MST of untreated control group at a dose of 50 mg/kg in L1210 leukemic mice; format: functional; procedure, shortened: as §2
[6] = Ratio, I x 100/ref I at a dose of 50 mg/kg in L1210 leukemic mice; format: functional; procedure, shortened: as §3
Mus musculus [7] = experiment: MST of mitomycin 2 mg/kg treated group x 100/MST of untreated control group at a dose of 100 mg/kg in L1210 leukemic mice; format: functional; procedure, shortened: as §2
Mus musculus [8] = experiment: Median survival time of treated group / untreated group, when 100 mg/kg compound is administered intraperitoneally in L1210 leukemic mice; format: functional; details: route intraperitoneal; procedure, shortened: as §1
[9] = Lethal dose in L1210 leukemic mice, by administering compound intraperitoneally; format: toxicity, organism-based; details: mouse, in vivo, ip
Procedure, shortened: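 Male B6D2F1 mice (3 months old) received 10⁵ L1210 leukemia cells ip on day 0. One day later they were given compound ip. Mortality was recorded daily for 9 days and the acute LD50 expressed in mg/kg.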

[10] = Ratio, I x 100/ref I at a dose of 100 mg/kg in L1210 leukemic mice; format: functional; procedure, shortened: as §3
[11] = Ratio of acute lethal dose to the efficient dose at 85 mg/kg dose; format: functional
Procedure, shortened: (§4)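 Ratio of acute LD50 to efficient dose. LD50 came from single ip dosing one day after ip grafting of 10⁵ L1210 cells in B6D2F1 mice, with 9-day mortality. The efficient dose came from ip treatment on days 1, 5 and 9 in the median-survival test.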

[12] = Ratio, I x 100/ref I at a dose of 16 mg/kg in L1210 leukemic mice; format: functional; procedure, shortened: as §3
Mus musculus [13] = experiment: MST of mitomycin 2 mg/kg treated group x 100/MST of untreated control group at a dose of 75 mg/kg in L1210 leukemic mice; format: functional; procedure, shortened: as §2
Mus musculus [14] = experiment: Median survival time of treated group / untreated group, when 16 mg/kg compound is administered intraperitoneally in L1210 leukemic mice; format: functional; details: route intraperitoneal; procedure, shortened: as §1
Mus musculus [15] = experiment: Median survival time of treated group / untreated group, when 40 mg/kg compound is administered intraperitoneally in L1210 leukemic mice; format: functional; details: route intraperitoneal; procedure, shortened: as §1
[16] = Ratio, I x 100/ref I at a dose of 40 mg/kg in L1210 leukemic mice; format: functional; procedure, shortened: as §3
Mus musculus [17] = experiment: MST of mitomycin 2 mg/kg treated group x 100/MST of untreated control group at a dose of 40 mg/kg in L1210 leukemic mice; format: functional; procedure, shortened: as §2
[18] = Ratio of acute lethal dose to the efficient dose at 100 mg/kg dose; format: functional; procedure, shortened: as §4
Mus musculus [19] = experiment: MST of mitomycin 2 mg/kg treated group x 100/MST of untreated control group at a dose of 16 mg/kg in L1210 leukemic mice; format: functional; procedure, shortened: as §2
Mus musculus [20] = experiment: Median survival time of treated group / untreated group, when 75 mg/kg compound is administered intraperitoneally in L1210 leukemic mice; format: functional; details: route intraperitoneal; procedure, shortened: as §1
[21] = Ratio, I x 100/ref I at a dose of 75 mg/kg in L1210 leukemic mice
Mus musculus [22] = experiment: Median survival time of treated group / untreated group, when 100 mg/kg compound is administered intraperitoneally in L1210 leukemic mice; details: route intraperitoneal
[23] = Ratio, I x 100/ref I at a dose of 10 mg/kg in L1210 leukemic mice; format: functional; procedure, shortened: as §3
Mus musculus [24] = experiment: MST of mitomycin 2 mg/kg treated group x 100/MST of untreated control group at a dose of 10 mg/kg in L1210 leukemic mice; format: functional; procedure, shortened: as §2
Mus musculus [25] = experiment: Median survival time of treated group / untreated group, when 10 mg/kg compound is administered intraperitoneally in L1210 leukemic mice; format: functional; details: route intraperitoneal; procedure, shortened: as §1
[26] = Ratio, I x 100/ref I at a dose of 4 mg/kg in L1210 leukemic mice; format: functional; procedure, shortened: as §3
Mus musculus [27] = experiment: MST of mitomycin 2 mg/kg treated group x 100/MST of untreated control group at a dose of 15 mg/kg in L1210 leukemic mice; format: functional; procedure, shortened: as §2
Mus musculus [28] = experiment: Median survival time of treated group / untreated group, when 15 mg/kg compound is administered intraperitoneally in L1210 leukemic mice; format: functional; details: route intraperitoneal; procedure, shortened: as §1
[29] = Ratio, I x 100/ref I at a dose of 15 mg/kg in L1210 leukemic mice; format: functional; procedure, shortened: as §3
Mus musculus [30] = experiment: Median survival time of treated group / untreated group, when 4 mg/kg compound is administered intraperitoneally in L1210 leukemic mice; format: functional; details: route intraperitoneal; procedure, shortened: as §1
Mus musculus [31] = experiment: MST of mitomycin 2 mg/kg treated group x 100/MST of untreated control group at a dose of 4 mg/kg in L1210 leukemic mice; format: functional; procedure, shortened: as §2
Mus musculus [32] = experiment: Median survival time of treated group / untreated group, when 8 mg/kg compound is administered intraperitoneally in L1210 leukemic mice; format: functional; details: route intraperitoneal; procedure, shortened: as §1
[33] = Ratio, I x 100/ref I at a dose of 8 mg/kg in L1210 leukemic mice; format: functional; procedure, shortened: as §3
[34] = Ratio of acute lethal dose to the efficient dose at 20 mg/kg; format: functional; procedure, shortened: as §4
Mus musculus [35] = experiment: MST of mitomycin 2 mg/kg treated group x 100/MST of untreated control group at a dose of 8 mg/kg in L1210 leukemic mice; format: functional; procedure, shortened: as §2

In the case of `CNC(=O)OCc1c(COC(=O)NC)c(-c2ccco2)n2c1CCC2`, the Oncostatic index (Mus musculus [1]) is reported as 100, the “Ref I oncostatic index” value (Mus musculus [2]) is reported as 117 and the Ratio [3] is reported as 86. The Oncostatic index (Mus musculus [4]) was 108, the “Ref I oncostatic index” value (Mus musculus [5]) was 117 and the Ratio [6] was 92. For the same compound, the Ref I oncostatic index (Mus musculus [7]) was 125, the Oncostatic index (Mus musculus [8]) was 100 and the LD50 [9] was greater than 150 mg/kg. For the same compound, the Ratio [10] was 80.
In the case of `CNC(=O)OCc1c(COC(=O)NC)c(-c2ccsc2)n2c1CCC2`, the Ratio [11] is reported as 1.4, the Ratio [12] is reported as 80 and the “Ref I oncostatic index” value (Mus musculus [13]) is reported as 140 and 126. It also gave an Oncostatic index (Mus musculus [14]) of 100, an Oncostatic index (Mus musculus [15]) of 100 and a Ratio [16] of 80. The “Ref I oncostatic index” value (Mus musculus [17]) was 125, the Ratio [18] was 1.2 and the “Ref I oncostatic index” value (Mus musculus [19]) was 125. The Ref I oncostatic index (Mus musculus [7]) was 140, the Oncostatic index (Mus musculus [20]) was 120 and the Ratio [21] was 86. The LD50 [9] was greater than 150 mg/kg, the Ratio [10] was 86 and the Oncostatic index (Mus musculus [22]) was 120.
In the case of `CC(C)NC(=O)OCc1c(COC(=O)NC(C)C)c(-c2cccs2)n2c1CCC2`, the Ratio [23] is reported as 79, the “Ref I oncostatic index” value (Mus musculus [24]) is reported as 163 and the Oncostatic index (Mus musculus [25]) is reported as 129. For the same compound, the Ratio [26] was 66, the “Ref I oncostatic index” value (Mus musculus [27]) was 139 and the Oncostatic index (Mus musculus [28]) was 125. It also gave an LD50 [9] of 35 mg/kg, a Ratio [29] of 90 and an Oncostatic index (Mus musculus [30]) of 108. The “Ref I oncostatic index” value (Mus musculus [31]) was 164.
In the case of `CNC(=O)OCc1c(COC(=O)NC)c(-c2cccs2)n2c1CSC2`, the Oncostatic index (Mus musculus [1]) is reported as 125, the “Ref I oncostatic index” value (Mus musculus [2]) is reported as 121 and the Oncostatic index (Mus musculus [32]) is reported as 100. It also gave a Ratio [33] of 86, a Ratio [3] of 103 and a Ratio [34] of 2.5. The LD50 [9] was 50 mg/kg and the “Ref I oncostatic index” value (Mus musculus [35]) was 117.
